Experimental data: paper PMC4452166 (Cancer Science, 2015)

Assays:
[1] = in vivo; cited from earlier work
[2] = tested on: Jurkat cells; experiment: Jurkat xenograft model in SCID mice; type: in vivo; conditions: for tumor weight vs vehicle: day 35 after inoculation; for Survival: tumor-bearing SCID mice
Outline: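 Six-week-old female SCID mice inoculated s.c. with 5 × 10^7 Jurkat cells. From day 20, mice received saline vehicle, test compound 13 mg/kg (13 μmol/kg) or CdCl2 3 mg/kg (13 μmol/kg) i.p. three times weekly for 2 weeks, n = 5 per group. Body weight and tumor size taken three times weekly; volume = long × short² × 1/2. Killed on day 35; tumors, liver, kidney, spleen and lung weighed. Student's t-test.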

[3] = tested on: TE4 cells; experiment: MTT cytotoxicity assay, TE4; type: cell-based, human; conditions: for IC50: read-out: IC50 (cytotoxicity), TE4, 48 h
Outline: (§1)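 Human epithelia-derived lines grown in 10% FBS media at 37°C, 5% CO2: FLC-4 in DMEM/F12, MCF7 in Eagle's MEM + 10 μg/mL insulin, HCT116 in McCoy's 5A, AGS/HEK293 in DMEM, TE4 in RPMI. Cells seeded 24 h before test compound, then exposed 48 h at 37°C. MTT 4 h; overnight solubilisation (DMF/acetic acid/HCl/SDS); OD 570 nm. n = 3. IC20 reported as maximum tolerated concentration.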

[4] = tested on: AGS cells; experiment: MTT cytotoxicity assay, AGS; type: cell-based, human; conditions: for IC50: read-out: IC50 (cytotoxicity), 48 h
Outline: as §1

[5] = tested on: HL-60 cells; experiment: MTT cytotoxicity assay, HL-60; type: cell-based, human; conditions: read-out: IC50 (cytotoxicity), HL-60, 48 h
Outline: (§2)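 Leukemia lines kept in RPMI medium with 10% FBS and antibiotics, 37°C, 5% CO2. Cells plated directly with test compound and incubated 48 h at 37°C. MTT added for 4 h; formazan dissolved overnight at room temperature in extraction solution (40% dimethylformamide, 2% acetic acid, 0.03 M HCl, 20% SDS); OD 570 nm. Means ± SD, n = 3.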

[6] = tested on: HUT78 cells; experiment: MTT cytotoxicity assay, HUT78; type: cell-based, human; conditions: read-out: IC50 (cytotoxicity), HUT78, 48 h
Outline: as §2

[7] = tested on: JKT-beta-del cells; experiment: MTT cytotoxicity assay, JKT-beta-del; type: cell-based, human; conditions: read-out: IC50 (cytotoxicity), 48 h
Outline: as §2

[8] = tested on: Jurkat cells; experiment: MTT cytotoxicity assay, Jurkat; type: cell-based, human; conditions: read-out: IC50 (cytotoxicity), 48 h
Outline: as §2

[9] = tested on: MCF7 cells; experiment: MTT cytotoxicity assay, MCF7; type: cell-based, human; conditions: for IC50: read-out: IC50 (cytotoxicity), MCF7, 48 h
Outline: as §1

[10] = tested on: HEK293 cells; experiment: MTT cytotoxicity assay, HEK293; type: cell-based, human; conditions: for IC50: read-out: IC50 (cytotoxicity), HEK293, 48 h
Outline: as §1

[11] = tested on: HCT116 cells; experiment: MTT cytotoxicity assay, HCT116; type: cell-based, human; conditions: for IC50: read-out: IC50 (cytotoxicity), HCT116, 48 h
Outline: as §1

[12] = tested on: FLC-4 cells; experiment: MTT cytotoxicity assay, FLC-4; type: cell-based, human; conditions: for IC50: read-out: IC50 (cytotoxicity), FLC-4, 48 h
Outline: as §1

[13] = tested on: low TC4ATS-Cd-sensitive leukemia cell lines and epithelia-derived cell lines except for HEK293; type: cell-based, human; conditions: 50 μM, 24 h, western blot
[14] = tested on: HPB-ALL cells; experiment: Western blot of activated caspase-3 and cleaved PARP, HPB-ALL; type: cell-based, human; conditions: 50 μM, 24 h
Outline: (§3)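 Leukemia cells treated with test compound for 24 h. Equal protein run on reducing SDS-PAGE and transferred to PVDF. Blocked in 1% skim milk; probed for activated caspase-3, cleaved PARP and β-actin; peroxidase secondary antibody; ECL detection.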

[15] = tested on: PEER cells; experiment: MTT cytotoxicity assay, PEER; type: cell-based, human; conditions: read-out: IC50 (cytotoxicity), 48 h
Outline: as §2

[16] = tested on: HPB-ALL cells; experiment: MTT cytotoxicity assay, HPB-ALL; type: cell-based, human; conditions: read-out: IC50 (cytotoxicity), 48 h
Outline: as §2

[17] = tested on: caspase-3 in Jurkat cells; experiment: Caspase-3 activity assay with fluorogenic substrate in cell lysates; type: cell-based, human; conditions: Ac-DEVD-MCA substrate
[18] = tested on: Jurkat cells; experiment: Western blot of activated caspase-3 and cleaved PARP, Jurkat; type: cell-based, human; conditions: 24 h
Outline: as §3

[19] = tested on: Jurkat cells; experiment: Lactate dehydrogenase; type: cell-based, human; conditions: 48 h
[20] = 13 μmol/kg i.p. three times weekly for 2 weeks

Molecule	renal atrophy (relative kidney weight) [2, 20]	tumor weight vs vehicle [2, 20]	Survival [2, 20]	IC50 [3]	IC50 [4]	IC50 [5]	IC50 [6]	IC50 [7]	IC50 [8]	IC50 [9]	IC50 [10]	IC50 [11]	IC50 [12]	apoptotic events (caspase-3 activation, PARP cleavage) [13]	caspase-3 activation and cleavage of PARP [14]	IC50 [15]	IC50 [16]	further results
O=S(=O)(O)c1cc2c(O)c(c1)Cc1cc(S(=O)(=O)O)cc(c1O)Cc1cc(S(=O)(=O)O)cc(c1O)Cc1cc(S(=O)(=O)O)cc(c1O)C2 [C4ATS, p-tetrasulfonated calix[4]arene]	–	–	–	–	–	–	–	–	–	–	–	–	–	–	–	–	–	dose without toxic effects, acute toxicity [1]: ≥ 100 mg/kg
[Cl][Cd][Cl] [CdCl2, Cadmium chloride, reference compound]	notably induced renal atrophy	non-significant decrease	3/5	0.129 mM	60 µM	27 µM	25 µM	30 µM	6.5 µM	0.036 mM	1.9 µM	47 µM	0.106 mM	not elicited	induced	28 µM	9.8 µM	–
cadmium-coordinated thiacalix[4]arene tetrasulfate [TC4ATS-Cd]	no significant atrophy	significantly lower	5/5	2.13 mM	947 µM	81 µM	35 µM	275 µM	6.9 µM	2.21 mM	15 µM	1500 µM	2.45 mM	not elicited	induced	144 µM	17 µM	body weight changes vs vehicle [2, 20]: no significant difference; tumor growth of Jurkat cells ([2]; 13 mg/kg, xenograft model in mice): significantly suppressed; IC20 ([3]; read-out: maximum tolerated concentration (=IC20 value), TE4, 48 h): 454 µM; IC20 ([4]; read-out: maximum tolerated concentration (=IC20 value), 48 h): 505 µM; caspase-3 proteolytic activity [17]: increased its proteolytic activity; IC20 ([9]; read-out: maximum tolerated concentration (=IC20 value), MCF7, 48 h): 1.33 mM; IC20 ([10]; read-out: maximum tolerated concentration (=IC20 value), HEK293, 48 h): 6.8 µM; IC20 ([11]; read-out: maximum tolerated concentration (=IC20 value), HCT116, 48 h): 280 µM; IC20 ([12]; read-out: maximum tolerated concentration (=IC20 value), FLC-4, 48 h): 667 µM; cleavage of PARP [18]: consistently and markedly upregulated; levels of activated caspase-3 protein [18]: upregulated; LDH release [19]: increased LDH release from Jurkat cells in a dose-dependent manner
